Results: ChEMBL document CHEMBL1157717, “Design, synthesis and biological evaluation of 6-(benzyloxy)-4-methylquinolin-2(1H)-one derivatives as PDE3 inhibitors” (Bioorg Med Chem, 2010)

Columns and labels:
[1] = molecular target: T1, cGMP-inhibited 3',5'-cyclic phosphodiesterase 3B (Homo sapiens, UniProt Q13370); experiment: Inhibition of human PDE3B by fluorescence microplate reader
In short: (§1)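 IMAP fluorescence-polarization PDE assay: 1 ng PDE3A or PDE3B, 100 nM FAM-cAMP in IMAP reaction buffer, 60 min at room temperature. Binding reagent (1:600) added for a further 60 min at room temperature. Read at ex 485/em 528 nm, in duplicate. % activity is normalised to the no-enzyme and maximum-FP values. IC50 comes from a sigmoidal fit over 0.01–100 μM.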
Target sequence in this assay (Q13370 whole entry): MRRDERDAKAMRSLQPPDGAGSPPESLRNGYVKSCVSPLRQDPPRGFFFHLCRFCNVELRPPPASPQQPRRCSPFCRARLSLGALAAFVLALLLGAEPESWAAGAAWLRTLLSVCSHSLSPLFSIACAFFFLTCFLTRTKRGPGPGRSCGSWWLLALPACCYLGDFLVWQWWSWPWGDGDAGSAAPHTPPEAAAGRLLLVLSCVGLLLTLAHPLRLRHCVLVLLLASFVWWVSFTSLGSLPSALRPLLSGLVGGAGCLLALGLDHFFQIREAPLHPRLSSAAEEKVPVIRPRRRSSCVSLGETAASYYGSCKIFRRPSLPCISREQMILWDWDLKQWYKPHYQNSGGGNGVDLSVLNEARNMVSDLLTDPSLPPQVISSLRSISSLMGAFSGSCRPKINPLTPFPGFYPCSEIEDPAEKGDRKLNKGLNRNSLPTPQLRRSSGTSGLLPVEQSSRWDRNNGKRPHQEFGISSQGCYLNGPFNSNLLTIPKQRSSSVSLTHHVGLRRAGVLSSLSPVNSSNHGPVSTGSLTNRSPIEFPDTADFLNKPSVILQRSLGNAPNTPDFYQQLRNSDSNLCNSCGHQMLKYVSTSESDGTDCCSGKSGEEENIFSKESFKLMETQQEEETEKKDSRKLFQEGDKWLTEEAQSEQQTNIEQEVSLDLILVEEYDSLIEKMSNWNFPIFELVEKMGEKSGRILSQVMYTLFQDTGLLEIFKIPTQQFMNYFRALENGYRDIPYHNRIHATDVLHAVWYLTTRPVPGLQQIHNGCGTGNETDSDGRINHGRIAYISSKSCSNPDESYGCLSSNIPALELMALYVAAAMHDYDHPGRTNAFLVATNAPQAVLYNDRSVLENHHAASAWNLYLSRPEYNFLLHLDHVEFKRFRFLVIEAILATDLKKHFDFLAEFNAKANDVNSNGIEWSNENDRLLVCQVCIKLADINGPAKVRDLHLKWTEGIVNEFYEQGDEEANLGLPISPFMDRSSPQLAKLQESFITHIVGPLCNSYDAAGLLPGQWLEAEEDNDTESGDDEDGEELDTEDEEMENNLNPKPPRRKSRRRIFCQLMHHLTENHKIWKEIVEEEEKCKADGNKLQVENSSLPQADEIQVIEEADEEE

[2] = molecular target: T2, cGMP-inhibited 3',5'-cyclic phosphodiesterase 3A (Homo sapiens, UniProt Q14432); experiment: Inhibition of human PDE3A by fluorescence microplate reader; in short: as §1
T2 sequence (Q14432 whole entry): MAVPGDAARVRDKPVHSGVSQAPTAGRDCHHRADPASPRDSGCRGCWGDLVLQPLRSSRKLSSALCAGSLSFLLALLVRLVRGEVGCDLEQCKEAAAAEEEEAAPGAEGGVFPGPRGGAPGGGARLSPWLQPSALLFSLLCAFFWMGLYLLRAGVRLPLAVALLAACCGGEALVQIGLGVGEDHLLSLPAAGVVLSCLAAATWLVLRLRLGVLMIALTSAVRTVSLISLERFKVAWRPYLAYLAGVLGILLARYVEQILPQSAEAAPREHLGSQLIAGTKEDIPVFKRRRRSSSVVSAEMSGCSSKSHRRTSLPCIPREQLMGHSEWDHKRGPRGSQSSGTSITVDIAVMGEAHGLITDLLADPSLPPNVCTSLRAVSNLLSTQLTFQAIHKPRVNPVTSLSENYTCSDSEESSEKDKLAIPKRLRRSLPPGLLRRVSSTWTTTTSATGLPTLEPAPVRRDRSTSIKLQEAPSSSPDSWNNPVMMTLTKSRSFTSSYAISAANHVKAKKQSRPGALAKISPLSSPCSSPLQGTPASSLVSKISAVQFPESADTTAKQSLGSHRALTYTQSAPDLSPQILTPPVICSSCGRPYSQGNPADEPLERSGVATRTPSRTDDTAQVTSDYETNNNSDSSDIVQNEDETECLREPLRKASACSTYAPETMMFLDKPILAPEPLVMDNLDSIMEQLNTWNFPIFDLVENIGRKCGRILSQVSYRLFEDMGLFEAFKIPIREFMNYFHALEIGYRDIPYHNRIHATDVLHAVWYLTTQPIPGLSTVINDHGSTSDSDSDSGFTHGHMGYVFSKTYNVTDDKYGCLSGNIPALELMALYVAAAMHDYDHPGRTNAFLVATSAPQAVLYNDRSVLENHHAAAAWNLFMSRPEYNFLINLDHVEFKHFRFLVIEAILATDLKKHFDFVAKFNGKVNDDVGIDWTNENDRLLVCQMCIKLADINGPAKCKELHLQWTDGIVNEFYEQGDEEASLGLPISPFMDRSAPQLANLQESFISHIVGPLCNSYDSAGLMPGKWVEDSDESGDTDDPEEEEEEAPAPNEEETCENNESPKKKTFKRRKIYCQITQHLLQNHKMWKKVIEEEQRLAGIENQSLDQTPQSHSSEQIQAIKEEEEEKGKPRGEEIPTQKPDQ

[3] = molecular target: T1, cGMP-inhibited 3',5'-cyclic phosphodiesterase 3B; experiment: Ratio of IC50 for vesnarinone to IC50 for drug against human PDE3B by fluorescence microplate reader
Target sequence in this assay (Q13370 whole entry, looked up): as the sequence (Q13370 whole entry) above

[4] = molecular target: T2, cGMP-inhibited 3',5'-cyclic phosphodiesterase 3A; experiment: Ratio of IC50 for vesnarinone to IC50 for drug against human PDE3A by fluorescence microplate reader
[5] = Positive inotropic activity in isolated reserpine-treated Wistar rat whole atrium assessed as heart rate at 100 uM (Rvb=100+/-2%); type: functional, Cardiac atrium
In short: (§2)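 Male Wistar rats (250–350 g) received reserpine 5 mg/kg ip 24 h before thiopental anaesthesia. Whole atria were mounted in Krebs–Henseleit gassed with 95% O2/5% CO2, 35–37 °C, pH 7.35–7.45, under about 0.5 g resting tension with 40–50 min equilibration. Only tyramine (1.5 μM)-unresponsive preparations were used. Compounds were added cumulatively (1–100 μM), with isometric force and rate recorded. Values are mean ± SEM, six atria.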

[6] = molecular target: T2, cGMP-inhibited 3',5'-cyclic phosphodiesterase 3A; experiment: Ratio of IC50 for vesnarinone to IC50 for drug against human PDE3A by fluorescence microplate reader
[7] = Positive inotropic activity in isolated reserpine-treated Wistar rat whole atrium assessed as contraction at 10 uM (Rvb=100+/-3%); type: functional, Cardiac atrium; in short: as §2
[8] = Positive inotropic activity in isolated reserpine-treated Wistar rat whole atrium assessed as contraction at 1 uM (Rvb=100+/-3%); type: functional, Cardiac atrium; in short: as §2
[9] = Positive inotropic activity in isolated reserpine-treated Wistar rat whole atrium assessed as heart rate at 10 uM (Rvb=100+/-2%); type: functional, Cardiac atrium; in short: as §2
[10] = molecular target: T1, cGMP-inhibited 3',5'-cyclic phosphodiesterase 3B; experiment: Ratio of IC50 for vesnarinone to IC50 for drug against human PDE3B by fluorescence microplate reader
Target sequence in this assay (Q13370 whole entry, looked up): as the sequence (Q13370 whole entry) above

[11] = Positive inotropic activity in isolated reserpine-treated Wistar rat whole atrium assessed as contraction at 100 uM (Rvb=100+/-3%); type: functional, Cardiac atrium; in short: as §2
[12] = Positive inotropic activity in isolated reserpine-treated Wistar rat whole atrium assessed as heart rate at 1 uM (Rvb=100+/-3%); type: functional, Cardiac atrium; in short: as §2
[13] = Positive inotropic activity in isolated reserpine-treated Wistar rat whole atrium assessed as heart rate at 10 uM (Rvb=100+/-3%); type: functional, Cardiac atrium; in short: as §2
[14] = Positive inotropic activity in isolated reserpine-treated Wistar rat whole atrium assessed as heart rate at 100 uM (Rvb=100+/-3%); type: functional, Cardiac atrium; in short: as §2
[15] = Positive inotropic activity in isolated reserpine-treated Wistar rat whole atrium assessed as contraction at 100 uM (Rvb=100+/-4%); type: functional, Cardiac atrium; in short: as §2
[16] = Positive inotropic activity in isolated reserpine-treated Wistar rat whole atrium assessed as contraction at 1 uM (Rvb=100+/-4%); type: functional, Cardiac atrium; in short: as §2
[17] = Positive inotropic activity in isolated reserpine-treated Wistar rat whole atrium assessed as contraction at 10 uM (Rvb=100+/-4%); type: functional, Cardiac atrium; in short: as §2

| SMILES | IC50 [1] | IC50 [2] | also measured |
| --- | --- | --- | --- |
| Cc1cc(=O)[nH]c2ccc(OCc3cccc(C(=O)N4CCC(=O)CC4)c3)cc12 | 1140 nM | 1260 nM |  |
| Cc1cc(=O)[nH]c2ccc(OCc3cccc(C(=O)N4CCN(CCO)CC4)c3)cc12 | 2800 nM | 1650 nM |  |
| Cc1cc(=O)[nH]c2ccc(OCc3cccc(C(=O)N4CCN(C)CC4)c3)cc12 | 3510 nM | 1760 nM | Ratio IC50 [3]: 4; Ratio IC50 [4]: 6 |
| Cc1cc(=O)[nH]c2ccc(OCc3cccc(C(=O)N4CCOCC4)c3)cc12 | 1540 nM | 1340 nM |  |
| Cc1cc(=O)[nH]c2ccc(OCc3cccc(C(=O)N4CCC(C)CC4)c3)cc12 | 1610 nM | 430 nM |  |
| Cc1cc(=O)[nH]c2ccc(OCc3cccc(C(=O)N4CCC(O)CC4)c3)cc12 | 910 nM | 1350 nM |  |
| Cc1cc(=O)[nH]c2ccc(OCc3cccc(C(=O)N4CCC(C(=O)O)CC4)c3)cc12 | 1280 nM | 840 nM |  |
| Cc1cc(=O)[nH]c2ccc(OCc3cccc(C(=O)N4CCCC4)c3)cc12 | 1200 nM | 640 nM |  |
| CCN1CCN(C(=O)c2cccc(COc3ccc4[nH]c(=O)cc(C)c4c3)c2)CC1 | 1930 nM | 1440 nM | Activity [5]: 116%; Ratio IC50 [6]: 25; Activity [7]: 123%; Activity [8]: 101%; Activity [9]: 108%; Ratio IC50 [10]: 8; Activity [11]: 146% |
| Cc1cc(=O)[nH]c2ccc(OCc3cccc(C(=O)N4CCCCC4)c3)cc12 | 1730 nM | 660 nM |  |
| COc1ccc(C(=O)N2CCN(c3ccc4c(c3)CCC(=O)N4)CC2)cc1OC [VESNARINONE] | 13200 nM | 10700 nM | Activity [12]: 103%; Activity [13]: 109%; Activity [14]: 114%; Activity [15]: 141%; Activity [16]: 102%; Activity [17]: 121% |
